# Sampled rows, rich in hits. Any-hit rate of the full collection: about 3.2%.
# NR2E3 ag-1 = human photoreceptor-specific nuclear receptor agonism | 0.35% of 360,000 active | Q9Y5X4 | inhibition of corepressor binding, % at 3.98 µM | CHO-S Gal4-NCOR/VP16-NR2E3 two-hybrid, luciferase;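 active = inhibition above the mean of all tested compounds plus 3 SD, cut at about 70% in these data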;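 also: 0% = DMSO with NR2E3 transfected cells and 100% = cells lacking NR2E3 construct; higher means lower luciferase signal from less NR2E3 corepressor binding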
# Target sequence (Q9Y5X4 whole entry, looked up, the tested form may be a part): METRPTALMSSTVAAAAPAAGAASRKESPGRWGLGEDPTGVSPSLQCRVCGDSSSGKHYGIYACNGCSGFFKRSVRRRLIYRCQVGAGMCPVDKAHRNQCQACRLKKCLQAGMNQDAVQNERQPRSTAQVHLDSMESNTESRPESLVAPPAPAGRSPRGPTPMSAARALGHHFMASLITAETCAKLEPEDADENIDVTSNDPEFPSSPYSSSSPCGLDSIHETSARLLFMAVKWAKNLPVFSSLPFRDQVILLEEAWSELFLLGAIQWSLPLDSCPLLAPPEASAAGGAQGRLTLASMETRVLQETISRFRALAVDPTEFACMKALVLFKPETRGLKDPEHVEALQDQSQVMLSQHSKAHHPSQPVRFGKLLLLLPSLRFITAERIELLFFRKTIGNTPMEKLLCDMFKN
# NR2E3 ag-2 = agonists of human nuclear receptor NR2E3; GST-NR2E3/biotin-RetCOR TR-FRET, 1536-well; inhibition of corepressor binding, % at 4.78 µM; 0.12% of 320,000 active; AID 2300;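 active = percent inhibition above the cutoff of mean plus 3 SD of all tested compounds, set per screening campaign, cut at about 20% in these data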;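 also: 0% = DMSO wells and 100% = biotin wells as full block of FRET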
#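 Test system: GST-NR2E3 and biotin-RetCOR proteins | Quantity: 1.35 nM GST-tagged NR2E3 final | Medium: Tris pH 7.5 | Also added: 7 nM biotin-RetCOR | Dosing: Compound at 4.8 µM, single dose | Timing: 5 h at 4 °C | Detection: Time-resolved FRET | Read-out basis: Percent inhibition | Benchmarks: Biotin wells as high control, 0.6% DMSO wells as low control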
# SMARCA2 act = activators of SMARCA2 function | MG213 cells, MMTV-luciferase reporter, dexamethasone, overnight | activation, % at 9.1 µM | 1% of 370,000 active | AID 652017; in the data active = activation above about 7.8%;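 also: 0% = vehicle wells and 100% = reference activator wells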
# DAX1 inh-1 = blocks DAX1 repression of SF-1 activated StAR promoter | HEK293T StAR-luciferase reporter, SF-1/DAX-1 repression relief | inhibition, % at 6.8 µM | 1.1% of 370,000 active | AID 652010;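 active = inhibition above the mean over all tested compounds plus 3 SD, cut at about 3.6% in these data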;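 also: 0% = DAX-1 cells with DMSO and 100% = cells lacking DAX-1 with DMSO; higher inhibition means more luminescence from relief of DAX-1 repression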
# JMJD2C inh = inhibitors of human GASC-1 (JMJD2C) demethylase; Q9H3R0; GST-JMJD2C(1-420) H3K9me3 demethylation, DELFIA europium; inhibition, % at 2.35 µM; 0.069% of 330,000 active;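 active = more than half of a compound's replicate wells show inhibition beyond 50%, single wells judged on their own value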;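 also: signal counts dimethyl H3K9 product captured on neutravidin plate; 0% = median of DMSO wells and 100% = 0.3 times that DMSO median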
# DAX1 inh-2 = NR0B1 (DAX1) inhibition; HEK293 Gal4-DAX1 luciferase reporter, luminescence; inhibition, % at 6.75 µM; 0.99% of 340,000 active; AID 504766;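 active = inhibition above the mean over all tested compounds plus 3 SD, cut at about 4.2% in these data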;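 also: 0% = DAX1-transfected cells with DMSO and 100% = empty-vector control cells with DMSO; inhibition shows as a rise in luminescence from relieved DAX1 repression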
# Target sequence (P51843 207-470 limits assumed): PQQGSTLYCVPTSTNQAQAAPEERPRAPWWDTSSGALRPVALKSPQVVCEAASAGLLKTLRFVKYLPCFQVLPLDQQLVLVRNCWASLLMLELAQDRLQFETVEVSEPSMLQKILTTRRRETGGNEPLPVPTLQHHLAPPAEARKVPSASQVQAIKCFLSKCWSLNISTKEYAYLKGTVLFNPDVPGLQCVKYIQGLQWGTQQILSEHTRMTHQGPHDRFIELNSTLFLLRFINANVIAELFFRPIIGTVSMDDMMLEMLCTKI
# Numbers without * were called inactive; nt = no result given.
SMILES,NR2E3 ag-1,NR2E3 ag-2,SMARCA2 act,DAX1 inh-1,JMJD2C inh,DAX1 inh-2
O=C(Cn1nc(-c2ccccc2)ccc1=O)NCCc1ccccc1F,nt,nt,-5,0,nt,nt
O=C(N/N=C/c1ccoc1)c1ccccc1,-88,0,3,6.4*,-2,1
COC(=O)[C@]12C[C@H](CC(=O)NCCc3ccccc3OC)C(=O)N(Cc3ccc4c(c3)OCO4)C1=C[C@H](C(C)C)O[C@@H]2C1CC1,nt,nt,2,-2,nt,nt
CC1CCc2c(sc(NC(=O)c3nc4ncccn4n3)c2C#N)C1 (stereo not drawn),-39,1,-1,0,7,4.4*
C=CCn1c(SCC(=O)c2ccc(-c3ccccc3)cc2)nnc1-c1ccc(OC)cc1,nt,nt,-2,-2,nt,nt
CCOC(=O)c1nc(-c2ccc(OC)c(OC)c2)no1,4,6,-3,1,-2,0
Cc1cc2ncc(-c3ccc(Cl)cc3)cn2n1,-101,1,7,3.7*,-6,2
Cc1[nH]c2ccc(F)cc2c1CCN1C(=O)OC(C)(C)C1(C)O (stereo not drawn),-22,3,-2,1,1,7.3*
Cc1ccc(C(=O)c2coc3ccc(O)c(Cl)c23)cc1,-130,3,3,3,4,6.5*
COc1ccc(-n2c(C)cc(C3=NNC(=NC4CC4)SC3)c2C)cc1,-41,nt,9.8*,1,nt,1
NC(=O)C1CCN(CC(O)COc2ccc(-c3ccccc3)cc2)CC1 (stereo not drawn),13,nt,-1,1,-11,5.6*
COc1ccc(C(=O)Nc2nc3ccccc3s2)cc1,-144,4,1,1,-12,-3
COC1=C[C@H](C(=O)NCc2ccc(Cl)cc2)C(C)C(c2ccccc2)CC1=O (stereo partly drawn),nt,nt,2,-1,nt,nt
CSCCC(NS(=O)(=O)c1ccc2c(c1)oc(=O)n2C)C(=O)NC1CCC(C)CC1 (stereo not drawn),-16,0,0,3.7*,0,-1
COC(=O)[C@]12C[C@H](CC(=O)NCC3CCCCC3)C(=O)N(Cc3cccc4ccccc34)C1=C[C@H](C(C)(C)C)O[C@@H]2C,nt,nt,-3,0,nt,nt
COc1ccc(NC(=O)c2cc3ccccc3cc2OC)cc1OC,-67,3,1,-1,-5,1
CN(Cc1cnc2nc(N)nc(N)c2n1)c1ccc(C(=O)N[C@@H](CCC(=O)O)C(=O)O)cc1,10,1,-3,-4,-17,-3
COc1cc(/C=N/NC(=O)c2ccc(=O)[nH]n2)ccc1O,1,-1,2,0,-3,1
CCOC(=O)C1CCN(c2cc(=O)n(-c3ccccc3Cl)c(=O)[nH]2)CC1,-10,0,1,0,-8,4.2*
Cc1ccc2nc(-c3ccc(NS(=O)(=O)c4c(C)n(C)c(=O)n(C)c4=O)cc3)sc2c1,-143,-1,6,3,10,6.3*
CN(C(=O)c1cc(C(=O)N(C)c2ccccc2)cc([N+](=O)[O-])c1)c1ccccc1,3,0,0,-1,-6,4.3*
Cc1cc(C(=O)COC(=O)c2cc(Cl)ccc2N)c(C)n1Cc1ccco1,-120,6,5,3.7*,-1,1
COc1ccc(/C=C2\COc3ccccc3C2=O)cc1OC,-23,-1,4,-1,-6,-3
N#C/C(=N\Nc1ccccc1)C(=N)N1CCCCCC1,-116,4,2,2,-13,6.8*
Cc1cccc2cc(CN(Cc3ccccc3)C(=S)NCCCN(C)C)c(=O)[nH]c12,-24,2,3,2,-5,5.4*
SMILES,NR2E3 ag-1,NR2E3 ag-2,SMARCA2 act,DAX1 inh-1,JMJD2C inh,DAX1 inh-2
COCC(C)Nc1ncnc2c1cnn2-c1ccc(Cl)cc1 (stereo not drawn),-142,3,4,4.0*,12,1
CCOc1ccccc1NC(=O)CSc1nnc(SCc2ccccc2)s1,nt,nt,3,1,nt,nt
Cc1c(C(=O)Nc2ccccc2F)sc2nc3n(c(=O)c12)CCC3,-84,4,0,1,-3,1
CC(=O)Nc1cccc(NC(=O)c2ccc3[nH]c(C)c(C)c3c2)c1,-15,1,-2,0,-1,-1
Cc1ccc2c(C)c(C(=O)N(C)C(C)c3ccon3)oc2c1C (stereo not drawn),-144,1,5,4.2*,2,2
CCC(CC)c1nnc(NC(=O)COc2ccc3c(c2)OCO3)s1,-5,4,-3,0,-1,0
O=C(Nc1ccc(Cl)cc1)c1ccco1,-54,7,4,0,-7,5.2*
CCc1ccc(CCNC(=O)OCCCN2CCC3(CCC(c4ccccc4)CC3)C2=O)cc1 (stereo not drawn),nt,nt,-7,-3,nt,nt
CC(C)NC(=O)NC(=O)COC(=O)CCCSc1nc2ccccc2s1,-9,-6,-3,0,-2,7.4*
Cc1ccc(NC(=O)c2cc([N+](=O)[O-])ccc2N2CCOCC2)cc1S(=O)(=O)N1CCOCC1,-19,2,-2,-1,-1,1
Cc1ccc([C@@H]2CC=C(C(=O)O)[C@H](c3ccc(Cl)cc3)N2S(=O)(=O)c2ccc(C)cc2)cc1,28,8,0,0,3,0
O=C(CSc1nnc(-c2ccccn2)n1-c1ccc(Cl)cc1)Nc1ccc2c(c1)OCCO2,nt,nt,-4,-1,nt,nt
CN(C)c1ccc(/C=N\Nc2ccccn2)cc1,-72,-2,4,2,1,6.2*
O=C(NC1CCCCC1)Oc1ccccc1,-14,2,-2,0,-2,6.9*
CCC1CCCCN1c1ccc([N+](=O)[O-])cc1/C=N/NC(=O)Cn1c2ccccc2c(=O)c2ccccc21 (stereo not drawn),-43,1,-2,-1,5,6.0*
COc1ccc(-c2cnc(C(O)c3ccccc3)[nH]2)cc1 (stereo not drawn),-97,nt,-1,4.3*,nt,nt
CC(O)CNc1nc2sc3c(c2c(=O)n1Cc1ccco1)CCCCC3 (stereo not drawn),4,-4,3,0,10,1
CC(C)(C)c1ccc(COC(=O)Nc2ccc(F)cc2)cc1,-9,1,0,0,2,-1
COC(=O)[C@]12C[C@H](CC(=O)NCc3ccc(OC)c(OC)c3)C(=O)N(Cc3cccc4ccccc34)C1=C[C@H](C(C)C)O[C@@H]2C1CC1,nt,nt,-4,-1,nt,nt
CC(NC(=O)Cc1ccccc1F)c1ccc(F)cc1 (stereo not drawn),11,-2,-3,1,23,4.8*
COc1ccc2[nH]c(=O)c(CNc3ccccc3OC)cc2c1,-15,3,1,0,13,4.5*
CCN(C(=O)CSc1nnnn1-c1ccc(Cl)cc1)C1CCS(=O)(=O)C1 (stereo not drawn),30,nt,-1,4.0*,9,1
COc1cc(C(C[N+](=O)[O-])c2c(C)cc3ccccn23)ccc1O (stereo not drawn),-20,-2,6,0,0,4.4*
CSCCCNC(=O)c1cn(C(C)c2ccccc2)nn1 (stereo not drawn),nt,nt,-5,0,nt,nt
Cc1cc(C)c2c(N)c(C(=O)N/N=C/c3ccccc3)sc2n1,-55,0,3,1,1,8.7*
O=c1cccccc1NN=C1CCCCCC1,-57,2,3,1,2,3
COc1ccc(Cn2ccc3ccc(-c4ccc5ccn(C(=O)C6CCCCC6)c5c4)cc32)cc1,nt,nt,0,-1,nt,nt
COC(=O)CNC(=O)CSc1nc2sccc2c(=O)n1-c1ccccc1,4,5,-1,0,10,0
